ChEMBL document CHEMBL2169875, “Designing allosteric regulators of thrombin. Monosulfated benzofuran dimers selectively interact with Arg173 of exosite 2 to induce inhibition” (J Med Chem, 2012)
Values belong to the molecule of their own block, whether it stands above or below them. Active and inactive are the calls of the source. The rule behind the calls is not given here.

Experiments:
[1] = Inhibition of wild type human plasma alpha-thrombin assessed as spectrozyme TH hydrolysis after 10 mins in absence of exosite 1 ligand HirP
How it was run: (§1)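 Buffer was 20 mM Tris-HCl pH 7.4, 100 mM NaCl, 2.5 mM CaCl2, 0.1% PEG 8000. After 10 min, Spectrozyme TH was added and A405 read. Apparent IC50 and efficacy came from a logistic fit with all parameters floating.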

Homo sapiens [2] = species: Homo sapiens; experiment: Binding affinity to human antithrombin by spectrofluorometric analysis
[3] = Inhibition of recombinant thrombin Lys169Ala mutant expressed in BHK cells assessed as spectrozyme TH hydrolysis after 10 mins; format: cell-based
How it was run: (§2)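 Recombinant thrombins (wild type or Ala mutants) made as prothrombin-1 in BHK cells, purified by HPC4 immunoaffinity, activated, and active-site titrated. About 5 nM enzyme was incubated 10 min at 25 °C with inhibitor in 20 mM Tris-HCl pH 7.4, 100 mM NaCl, 2.5 mM CaCl2, 0.1% PEG 8000. Spectrozyme TH was then added, and the initial A405 rate was read. The dose-response of fractional residual activity was fitted to a logistic equation for IC50, Hill slope and efficacy.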

Coagulation factor X = Coagulation factor X (Homo sapiens, UniProt P00742); experiment: Inhibition of human plasma F10a assessed as spectrozyme TH hydrolysis after 10 mins
How it was run: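 Chromogenic assay of human plasma factor Xa (4 nM final) at 25 °C in 20 mM Tris-HCl pH 7.4, 100 mM NaCl, 2.5 mM CaCl2, 0.1% PEG 8000. Inhibitor dilutions (from 0.25–12.5 mM stocks) incubated with enzyme 10 min, then 1 mM Spectrozyme TH stock added. Initial rate at 405 nm gave fractional residual activity. Fitting the logistic equation yielded apparent IC50, Hill slope and efficacy ΔY.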

[4] = Inhibition of recombinant thrombin Arg175Ala mutant expressed in BHK cells assessed as spectrozyme TH hydrolysis after 10 mins; format: cell-based; how it was run: as §2
[5] = Inhibition of wild type human plasma alpha-thrombin assessed as spectrozyme TH hydrolysis after 10 mins in presence of 6.5 uM exosite 2 ligand FibP; format: cell-free; how it was run: as §1
[6] = Inhibition of recombinant thrombin Arg93,97,101Ala mutant expressed in BHK cells assessed as spectrozyme TH hydrolysis after 10 mins; format: cell-based; how it was run: as §2
[7] = Inhibition of wild type human plasma alpha-thrombin assessed as spectrozyme TH hydrolysis after 10 mins by spectrophotometric analysis in absence of exosite 2 ligand UFH; how it was run: as §1
[8] = Inhibition of recombinant thrombin Lys235Ala mutant expressed in BHK cells assessed as spectrozyme TH hydrolysis after 10 mins; format: cell-based; how it was run: as §2
[9] = Inhibition of wild type human plasma alpha-thrombin assessed as spectrozyme TH hydrolysis after 10 mins in presence of 10 uM exosite 2 ligand H8; format: cell-free; how it was run: as §1
Prothrombin [10] = target: T1, Prothrombin (Homo sapiens, UniProt P00734); experiment: Inhibition of recombinant wild type thrombin expressed in BHK cells assessed as spectrozyme TH hydrolysis at 0.25 to 12.5 mM after 10 mins; format: cell-based
Homo sapiens [11] = species: Homo sapiens; experiment: Inhibition of wild type human plasma alpha-thrombin assessed as spectrozyme TH hydrolysis after 10 mins in presence of exosite 1 ligand HirP; format: cell-free; how it was run: as §1
[12] = Inhibition of wild type human plasma alpha-thrombin assessed as spectrozyme TH hydrolysis after 10 mins in absence of exosite 2 ligand H8; how it was run: as §1
[13] = Inhibition of wild type human plasma alpha-thrombin assessed as spectrozyme TH hydrolysis after 10 mins in absence of exosite 2 ligand FibP; how it was run: as §1
A549 = experiment: Cytotoxicity against human A549 cells assessed as cell viability up to 420 uM after 120 hrs by MTT assay; format: cell-based; settings: a549, 120 h
How it was run: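 A549 cells in DMEM with 10% heat-inactivated FBS were kept at 37 °C, 5% CO2. Cells were seeded at 30,000 per well for 4 h, then exposed to medium or varying compound concentrations (aqueous stock) for 120 h at 37 °C. MTT was added for 10 h, followed by SDS/DMF lysis for 10 h. Three experiments were run, analysed by one-way ANOVA with Dunnett's test.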

BHK = experiment: Inhibition of recombinant thrombin Arg93,97,101Ala mutant expressed in BHK cells assessed as spectrozyme TH hydrolysis at 0.25 to 12.5 mM after 10 mins; format: cell-based
[14] = Partial competitive inhibition of wild type human plasma alpha-thrombin assessed as spectrozyme TH hydrolysis after 10 mins in presence of 48 uM exosite 2 ligand UFH; format: cell-free; how it was run: as §1
Prothrombin [15] = target: T1, Prothrombin; experiment: Inhibition of recombinant wild type thrombin expressed in BHK cells assessed as spectrozyme TH hydrolysis after 10 mins; format: cell-based; how it was run: as §2

Coagulation factor X, sequence (P00742 41-179 limits assumed): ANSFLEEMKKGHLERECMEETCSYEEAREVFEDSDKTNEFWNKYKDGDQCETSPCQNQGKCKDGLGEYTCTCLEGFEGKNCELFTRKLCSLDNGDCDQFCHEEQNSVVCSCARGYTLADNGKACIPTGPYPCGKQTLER
Coagulation factor X, sequence (P00742 235-488 limits assumed): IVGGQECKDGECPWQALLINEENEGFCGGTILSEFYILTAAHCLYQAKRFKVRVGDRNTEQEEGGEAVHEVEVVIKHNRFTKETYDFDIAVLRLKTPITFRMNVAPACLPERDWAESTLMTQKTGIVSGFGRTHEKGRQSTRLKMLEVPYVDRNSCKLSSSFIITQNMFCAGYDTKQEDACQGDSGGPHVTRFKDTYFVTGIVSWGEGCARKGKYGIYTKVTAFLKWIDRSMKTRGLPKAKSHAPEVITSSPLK

IC50 [1]: 31.9 µM
SMILES: COC(=O)c1c(C)oc2cc(OC)c(OCc3oc4cc(OC)c(OS(=O)(=O)O)cc4c3C(=O)OC)cc12

Activity (Homo sapiens [2]): 50 nM
SMILES: CO[C@H]1O[C@H](COS(=O)(=O)O)[C@@H](O[C@@H]2O[C@@H](C(=O)O)[C@@H](O[C@H]3O[C@H](COS(=O)(=O)O)[C@@H](O[C@@H]4O[C@H](C(=O)O)[C@@H](O[C@H]5O[C@H](COS(=O)(=O)O)[C@@H](O)[C@H](O)[C@H]5NS(=O)(=O)O)[C@H](O)[C@H]4O)[C@H](OS(=O)(=O)O)[C@H]3NS(=O)(=O)O)[C@H](O)[C@H]2OS(=O)(=O)O)[C@H](O)[C@H]1NS(=O)(=O)O

IC50 [1]: 1.3 µM
SMILES: CCOC(=O)c1c(C)oc2cc(OC(C)C)c(OCc3oc4cc(OC(C)C)c(OS(=O)(=O)O)cc4c3C(=O)OCC)cc12

IC50 [1]: 16.9 µM
SMILES: COCCOC(=O)c1c(C)oc2cc(OC)c(OCc3oc4cc(OC)c(OS(=O)(=O)O)cc4c3C(=O)OCCOC)cc12

IC50 [1]: 4.5 µM
SMILES: CCOC(=O)c1c(C)oc2cc(OCC)c(OCc3oc4cc(OCC)c(OS(=O)(=O)O)cc4c3C(=O)OCC)cc12

SMILES: CCOC(=O)c1c(C)oc2cc(OC)c(OCc3oc4cc(OC)c(OS(=O)(=O)[O-])cc4c3C(=O)OCC)cc12.[Na+]
IC50 [1]: 6.2 µM | IC50 [3]: 4.9 µM | IC50 (Coagulation factor X): > 300 µM | IC50 [4]: 4.9 µM | IC50 [5]: 118 µM | IC50 [6]: 5 µM | IC50 [7]: 8.8 µM | IC50 [8]: 4.9 µM | IC50 [9]: 3.7 µM | inhibition (Prothrombin [10]): 30% | inhibition (Homo sapiens [11]): Active | IC50 [12]: 2.7 µM | IC50 [13]: 7.9 µM | Activity (A549): Non-toxic | inhibition (BHK): 70% | IC50 [14]: 36.1 µM | IC50 (Prothrombin [15]): 5.5 µM

IC50 [1]: > 500 µM
SMILES: COc1cc2oc(C)c(C(=O)O)c2cc1OCc1oc2cc(OC)c(OS(=O)(=O)O)cc2c1C(=O)O
